Converted amounts (≈) assume the structure as drawn. The source made the active and inactive calls. No cut-off for these calls is given here.
Columns and labels:
A549 [1] = assay: Cytotoxicity against human A549 cells assessed as decrease in cell viability at 100 uM after 48 hrs; assay type: functional, cell-based
Procedure, shortened: (§1)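 Cell viability measured in triplicate after 48 h exposure to a single 100 μM concentration. Actinomycin D served as the positive control.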

PC-3 [2] = assay: Cytotoxicity against human PC3 cells assessed as decrease in cell viability at 100 uM after 48 hrs; assay type: functional, cell-based; procedure, shortened: as §1
Staphylococcus aureus = assay: Antibacterial activity against Staphylococcus aureus ATCC 6538 after 16 to 48 hrs; assay type: functional
Procedure, shortened: (§2)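 Bacterial MIC assay run in triplicate and read after 16−48 h incubation. Kanamycin and ampicillin served as positive controls.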

Micrococcus luteus = assay: Antibacterial activity against Micrococcus luteus NRRL B-287 after 16 to 48 hrs; assay type: functional; procedure, shortened: as §2
A549 [3] = assay: Cytotoxicity against human A549 cells assessed as decrease in cell viability after 48 hrs; assay type: functional, cell-based; conditions: A549, 48 h
Procedure, shortened: (§3)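 Human cancer cell line viability assay run in triplicate with 48 h compound exposure. IC50 derived from viability data. Actinomycin D served as the positive control.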

Bacillus spizizenii = assay: Antibacterial activity against Bacillus subtilis ATCC 6633 after 16 to 48 hrs; assay type: functional; procedure, shortened: as §2
Mycolicibacterium aurum = assay: Antimycobacterial activity against Mycobacterium aurum ATCC 23366 after 16 to 48 hrs; assay type: functional; procedure, shortened: as §2
PC-3 [4] = assay: Cytotoxicity against human PC3 cells assessed as decrease in cell viability after 48 hrs; assay type: functional, cell-based; conditions: PC-3, 48 h; procedure, shortened: as §3

Row | MIC (Staphylococcus aureus) [µM] | MIC (Micrococcus luteus) [µM] | MIC (Bacillus spizizenii) [µM] | MIC (Mycolicibacterium aurum) [µM] | SMILES | Activity (A549 [1]) | Activity (PC-3 [2]) | IC50 (A549 [3]) [nM] | IC50 (PC-3 [4]) [nM]
1 |  |  |  |  | COc1ccc(C[C@H](NC(C)=O)C(=O)N[C@H]2[C@@H](O)[C@H](n3cnc4c(N(C)C)ncnc43)O[C@@H]2CO)cc1 | Active | Active |  | 
2 |  |  |  |  | COc1ccc(C[C@H](O)C(=O)N[C@H]2[C@@H](O)[C@H](n3cnc4c(N(C)C)ncnc43)O[C@@H]2CO)cc1 | Active | Active |  | 
3 | 4 to 30 (≈ 1.89 to 14.1 µg/mL) | 4 to 30 (≈ 1.89 to 14.1 µg/mL) | 4 to 30 (≈ 1.89 to 14.1 µg/mL) | 4 to 30 (≈ 1.89 to 14.1 µg/mL) | COc1ccc(C[C@H](N)C(=O)N[C@H]2[C@@H](O)[C@H](n3cnc4c(N(C)C)ncnc43)O[C@@H]2CO)cc1 [PUROMYCIN] |  |  | 300 | 300
4 |  |  |  |  | CC(=O)N[C@@H](CC(C)C)C(=O)N[C@H]1[C@@H](O)[C@H](n2cnc3c(N(C)C)ncnc32)O[C@@H]1CO | Active | Active |  | 
5 |  |  |  |  | CC(=O)N[C@H]1[C@@H](O)[C@H](n2cnc3c(N(C)C)ncnc32)O[C@@H]1CO | Active | Active |  | 

From ChEMBL document CHEMBL4266053, “Puromycins B-E, Naturally Occurring Amino-Nucleosides Produced by the Himalayan Isolate Streptomyces sp. PU-14G” (J Nat Prod, 2018)
